The values that follow come from ChEMBL document CHEMBL4513216, “Probing the Open Global Health Chemical Diversity Library for Multistage-Active Starting Points for Next-Generation Antimalarials” (ACS Infect Dis, 2020).

A short description of this series: Toxicity liver stage against HepG2, at 10uM. Format: cell-based. On the set-up: test concentration 10 uM, cell line HepG2-A16-CD81EGFP. Particulars: human, HepG2-A16-CD81EGFP cells; read-out: INHIBITION
In a few lines:
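Uninfected HepG2-A16-CD81EGFP cells, 3 × 10^3 per well, 1536-well, plated on prespotted compound at 10 μM final, parasite-free screening media added to match infected plates; puromycin 10 μM positive, DMSO 0.5% negative; run in parallel with 48 h PbLuc assay at 37 °C, 5% CO2; viability by CellTiter-Glo luminescence, normalized to controls.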
For the compound `CCN(CC)C1(Cc2cc(COC)on2)COC1`, the cytotoxicity at 10 µM was -2.45%.

In the case of `Cc1nc(-c2ccc(S(=O)(=O)N3CCCCC3)cc2)co1`, the cytotoxicity at 10 µM is -2.5%.

`CCCC(O)CN1CCC(=O)N(CCOC)Cc2ccccc21` (configuration not stated): the cytotoxicity at 10 µM came out at 3.23%.

For `Nc1cccnc1N1CCC(c2ccccc2)CC1`, the cytotoxicity at 10 µM is -5.2%.

As for `COC(=O)CCn1ccc(=O)c2cc(F)ccc21`, the cytotoxicity at 10 µM stood at 0.409%.

Consider `O=C(CC1NC(N2CCc3ccccc32)=NC1=O)Nc1ccccc1` (configuration not stated), for which the cytotoxicity at 10 µM was -1.3%.

In the case of `O=S(=O)(NCCNc1cc(-n2cccc2)ncn1)c1cccs1`, the cytotoxicity at 10 µM is -0.582%.

In the case of `COC1(CNC(=O)c2ccsc2)CCSC1` (configuration not stated), the cytotoxicity at 10 µM was -3.09%.

As to `Cc1cc(C(=O)N2CC[C@@H]3CN(CCC(C)C)S(=O)(=O)[C@@H]3CC2)no1`, the cytotoxicity at 10 µM stood at 1.58%.

For the compound `CN(C)CCOCC1CN(C(=O)c2cscn2)Cc2ccnn2C1` (configuration not stated), the cytotoxicity at 10 µM is 3.65%.

Regarding `O=C(NCC1CC1)C1CN(C(=O)c2ccnnc2)CC12CCOCC2` (configuration not stated), the cytotoxicity at 10 µM is 8.21%.

As to `Cn1cc(NC(=O)Cn2cc(-c3ccccc3)ncc2=O)cn1`, the cytotoxicity at 10 µM is -3.43%.

In the case of `CC(=O)Nc1ncc(S(=O)(=O)Nc2ccc(F)cc2F)s1`, the cytotoxicity at 10 µM stood at 11.1%.

For the compound `O=C(NCc1ccccc1)c1nnc2ccc(N3CCOCC3)cc2n1`, the cytotoxicity at 10 µM stood at 11.2%.

As to `CNC(=O)CCc1cc(C2CCCN2S(C)(=O)=O)nc(C)n1` (configuration not stated), the cytotoxicity at 10 µM is -0.0612%.

Take `CCCn1cc(CN2CCOCC2c2[nH]ncc2C)cn1` (configuration not stated): the cytotoxicity at 10 µM worked out at 0.325%.

In the case of `CCC1CCCCN1C(=O)Cn1nc(-c2ccc(C)s2)cc(N)c1=O` (configuration not stated), the cytotoxicity at 10 µM turned out to be 2.64%.

Turning to `CC(C)N1CC(C(=O)NCc2ccc(S(=O)(=O)N(C)C)cc2)CC1=O` (configuration not stated), the cytotoxicity at 10 µM worked out at 4.44%.

With `CCN(CC)c1ncc2c(O)nc(C3CCNCC3)cc2n1`, the cytotoxicity at 10 µM amounted to 14.7%.

Consider `COc1ccccc1NC(=O)C1(c2ccccc2)CCOCC1`, for which the cytotoxicity at 10 µM worked out at 7.59%.

Turning to `COCC(=O)N1CCN(C)C(=O)C(Cc2ccc(-c3cccs3)cc2)C1` (configuration not stated), the cytotoxicity at 10 µM was 1.74%.

With `CC(=O)N1Cc2ccccc2OC2(CCN(C(=O)C3CCOC3)CC2)C1` (configuration not stated), the cytotoxicity at 10 µM is 0.146%.

For the compound `O=C(Cc1cccc(O)c1)N1CCCC(O)(CN2CCOCC2)CC1` (configuration not stated), the cytotoxicity at 10 µM is -3.28%.

In the case of `CNC(=O)c1cn[nH]c1C1CCN(Cc2cccc(C)c2OC)C1` (configuration not stated), the cytotoxicity at 10 µM is -23.6%.

As for `Cc1ccnc(C2(C)CCCN2C(=O)c2cnccn2)n1` (configuration not stated), the cytotoxicity at 10 µM is -34%.

For the compound `Cc1cc(C2CCCCCN2Cc2cn(C)nc2C)no1` (configuration not stated), the cytotoxicity at 10 µM was -20.4%.

Take `Nc1cc(-c2cccs2)nn(CC(=O)NCC2CCCCC2)c1=O`: the cytotoxicity at 10 µM is -3.09%.

`Fc1ccc(CN2CCCC(c3nccnc3-n3ccnc3)C2)cc1` (configuration not stated): the cytotoxicity at 10 µM is -20.4%.

Consider `Cn1cccc1CN1CCc2c(nc(-c3ccccn3)[nH]c2=O)C1`, for which the cytotoxicity at 10 µM is -10%.

For the compound `CC(C)(C)c1cc(NC(=O)CN(Cc2ccco2)Cc2cccs2)on1`, the cytotoxicity at 10 µM stood at 11.2%.

Take `Cc1noc(CNC(=O)NCC2(C)CCCc3ccccc32)n1` (configuration not stated): the cytotoxicity at 10 µM was -1.17%.

As to `Cc1cc(C)n(CCCNC(=O)C2CCCO2)n1` (configuration not stated), the cytotoxicity at 10 µM was -11.5%.

Take `CCOCCN1CCN(CC(=O)NC2(C#N)CCCC2)CC1CC` (configuration not stated): the cytotoxicity at 10 µM came to 7.73%.

As to `Cc1nc(C)c(C(=O)N2CCc3c(C)cccc32)o1`, the cytotoxicity at 10 µM is -2.28%.

As for `Cc1noc(C)c1CNC(=O)Nc1ccc(N2CCOC(C)C2)cc1` (configuration not stated), the cytotoxicity at 10 µM is -2.35%.

In the case of `CCOc1cc(CNC(=O)CNC(=O)CC2CCCCC2)ccn1`, the cytotoxicity at 10 µM came out at 6.81%.

For the compound `CN(C)c1ccc(C(=O)Nc2ccn(CCc3ccncc3)n2)cc1`, the cytotoxicity at 10 µM is -4.59%.

For the compound `CCC(C)N(C)C(=O)Nc1ccc(N2CCSCC2)cc1C` (configuration not stated), the cytotoxicity at 10 µM is -12.5%.

`Cc1nc(-c2ccco2)ccc1C(=O)NCCC(=O)N1CCCCC1`: the cytotoxicity at 10 µM was -1.33%.

For `CC(C)c1cnc(CN2CCCC(c3ccn[nH]3)C2)o1` (configuration not stated), the cytotoxicity at 10 µM was -4.01%.

`CS(=O)(=O)CCSC1CCN(c2ccccc2F)C1=O` (configuration not stated): the cytotoxicity at 10 µM is -7.68%.

Regarding `O=C(C1SCCc2sccc21)N1CC(O)C1` (configuration not stated), the cytotoxicity at 10 µM turned out to be 9.22%.

Take `COCCn1cc(C(=O)N2CCCC2c2cnn(C)c2)ccc1=O` (configuration not stated): the cytotoxicity at 10 µM is 5.92%.

Take `Cc1cc(NS(=O)(=O)c2cccs2)ccc1-n1cccc1C(=O)O`: the cytotoxicity at 10 µM was -2.68%.

On to `CCCN(C)C(=O)c1cc(Br)cc(S(=O)(=O)N2CCOCC2)c1F`, for which the cytotoxicity at 10 µM turned out to be 6.83%.

As to `CC(C)OC(=O)CCNC(=O)Nc1cccc2ncccc12`, the cytotoxicity at 10 µM was 1.03%.

As for `CCCOc1ccc(Cl)cc1C(=O)N1CCC(n2cncn2)CC1`, the cytotoxicity at 10 µM was 2.93%.

Regarding `COc1ccccc1N1CCC(CNS(=O)(=O)c2cccs2)C1` (configuration not stated), the cytotoxicity at 10 µM came out at 5.66%.

In the case of `CC1CN(C)CCN1C(=O)Nc1nc(-c2ccc[nH]2)cs1` (configuration not stated), the cytotoxicity at 10 µM is -1.94%.

For the compound `CCC(O)CN1CCN(C(=O)Cc2c(C)nc(C)[nH]c2=O)CC1` (configuration not stated), the cytotoxicity at 10 µM was -19.3%.

With `c1ccc(C2CN(CCc3ccncc3)CCO2)cc1` (configuration not stated), the cytotoxicity at 10 µM was -8.85%.

As to `Cc1csc(C(C)(C)NCC(=O)N2CCCC(C(F)(F)F)C2)n1` (configuration not stated), the cytotoxicity at 10 µM was determined as 6.32%.

Turning to `Cc1c(C(C)NC(=O)Nc2ccc(F)c(F)c2)cnn1C` (configuration not stated), the cytotoxicity at 10 µM is -46.8%.

As to `CCC(O)CN1CCN(C(=O)c2ccnc(N(C)C)c2)CC1` (configuration not stated), the cytotoxicity at 10 µM is -7.87%.

With `Cn1nccc1NC(=O)c1cccc(CN2C[C@H]3CC[C@@H](C2)N3)c1`, the cytotoxicity at 10 µM came out at 6.56%.

For the compound `CNCC(=O)N1CCCC1c1nc(C(C)C)no1` (configuration not stated), the cytotoxicity at 10 µM came to 0.983%.

In the case of `CCN(CCN1CCCCCC1)C(=O)COc1cccnc1`, the cytotoxicity at 10 µM turned out to be 12.6%.

With `CCCN1CCC(CC(=O)N(C)C(C)c2cncs2)CC1` (configuration not stated), the cytotoxicity at 10 µM was found to be 2.62%.

Turning to `CCCc1cc(C(=O)N(Cc2cccnc2)Cc2cccnc2)[nH]n1`, the cytotoxicity at 10 µM is -5.79%.

With `CC(C)c1nnsc1CNC(=O)C1CCN(C(C)C)CC1`, the cytotoxicity at 10 µM was -8.05%.

On to `CC1(C)CC(CN2CCC3(CCC(=O)N(C4CCC4)C3)CC2)CCO1` (configuration not stated), for which the cytotoxicity at 10 µM is 0.986%.

As for `Cc1cccnc1CNC(=O)CC1C(=O)NCCN1CC(C)(C)C` (configuration not stated), the cytotoxicity at 10 µM stood at 5.48%.

Regarding `CN(C)C(C(=O)NCC1(N(C)C)CCOCC1)c1ccccc1F` (configuration not stated), the cytotoxicity at 10 µM came out at 2.2%.

With `CCn1nc(C)cc1C(=O)NCc1nc(C)cc(C)n1`, the cytotoxicity at 10 µM was -0.745%.

On to `Cc1ncc(C(=O)N2CCCCC2c2nc3cc(F)ccc3[nH]2)c(O)n1` (configuration not stated), for which the cytotoxicity at 10 µM was -0.305%.

Regarding `Cn1ccnc1C1CCCN(C(=O)c2ccc3nccnc3c2)C1` (configuration not stated), the cytotoxicity at 10 µM worked out at 19.7%.

Regarding `Cc1noc(C2CCCCN2C(=O)C2CCN(C(C)C)CC2)n1` (configuration not stated), the cytotoxicity at 10 µM was -4.62%.

For the compound `O=C1NCC2(CCCN(C(=O)c3c[nH]nc3-c3cccs3)C2)O1` (configuration not stated), the cytotoxicity at 10 µM was 8.32%.

`O=C(CCCN1CCCCC1)NC(C(=O)O)c1ccc(Cl)cc1` (configuration not stated): the cytotoxicity at 10 µM is -2.33%.

Turning to `CCn1ncc(C(=O)N2CCCN(CCCc3ccccc3)CC2)c1C`, the cytotoxicity at 10 µM was -2.62%.

On to `CC(C)n1cnnc1CN(C)CC1CCOC1` (configuration not stated), for which the cytotoxicity at 10 µM is 11.3%.

Turning to `CN(C(=O)CSc1ccccn1)C1CCCN(CCc2ccccc2)C1` (configuration not stated), the cytotoxicity at 10 µM was -4.46%.

Take `COCc1ccc(C(=O)N2CCCN(c3ccc(F)cc3)CC2)s1`: the cytotoxicity at 10 µM was -8.92%.

Take `Cc1oc(-c2ccc(F)cc2)nc1CN1CCOCS1(=O)=O`: the cytotoxicity at 10 µM was determined as 4.57%.

For the compound `Cn1cc(NC(=O)N2CCC2c2ccccc2)ccc1=O` (configuration not stated), the cytotoxicity at 10 µM was -9.57%.

`Cc1ccc(OCC(=O)NS(=O)(=O)c2c(C)noc2C)cc1C`: the cytotoxicity at 10 µM is -1.96%.

Take `Cc1cc(C)c(CNC(=O)N(C)CC2CCCCO2)c(=O)[nH]1` (configuration not stated): the cytotoxicity at 10 µM was -8.93%.

For the compound `COC1CCN(C(=O)Cc2csc(-c3ncccn3)n2)CC1`, the cytotoxicity at 10 µM was -12.6%.

Regarding `COc1cccc(C2CCCN2Cc2nc3c(cnn3C)c(=O)[nH]2)c1` (configuration not stated), the cytotoxicity at 10 µM is -4.35%.

Consider `COc1c(C)cnc(CN2CCCCC2Cn2nc(C)nc2C)c1C` (configuration not stated), for which the cytotoxicity at 10 µM was -0.627%.

As for `CNC(=O)CS(=O)(=O)Cc1cc(Cl)c2c(c1)OCCCO2`, the cytotoxicity at 10 µM was -5.61%.

As to `Cc1cnc(CN(C)C2CCN(Cc3nc4ccccc4n3C)C2)o1` (configuration not stated), the cytotoxicity at 10 µM was 2.57%.

As to `Cc1cc(OCC(=O)N2CCCC(c3noc(C)n3)C2)no1` (configuration not stated), the cytotoxicity at 10 µM was -0.0722%.

For the compound `CC(Cn1cccn1)NC(=O)Cc1cccs1` (configuration not stated), the cytotoxicity at 10 µM turned out to be 4.93%.

On to `CCN1CCC(NC(=O)CN2CCCC2Cn2cncn2)CC1` (configuration not stated), for which the cytotoxicity at 10 µM was 6.54%.

For `Cc1nc2c(c(C)c1CC(=O)NCc1cccc(C#N)c1)c(=O)[nH]n2C`, the cytotoxicity at 10 µM was -0.722%.

Consider `Cn1cnnc1C1CCCN(C(=O)c2cnc3ccccc3n2)C1` (configuration not stated), for which the cytotoxicity at 10 µM was found to be 0.577%.

In the case of `Cc1ccc(-c2cc(C3CCNCC3)nc(C)n2)cc1`, the cytotoxicity at 10 µM came to 9.63%.

Consider `CN(C)c1ncc(-c2ccc(C(N)=O)cc2)c(C2CCNC2)n1` (configuration not stated), for which the cytotoxicity at 10 µM is -0.892%.

With `CCn1ccc2ccnc(CC3CN(C(=O)Cn4ccnc4C)C3)c21`, the cytotoxicity at 10 µM is -5.87%.

With `c1cc2c(cc1CN1CC[C@H]3[C@H]1CCN3CC1CC1)OCO2`, the cytotoxicity at 10 µM was determined as 1.67%.

Turning to `Cn1cccc1C(=O)N1C[C@H]2CN(Cc3cccc(F)c3)C[C@H]2C1`, the cytotoxicity at 10 µM is -1.1%.

With `O=C(NCC1CC1)C1CCC2(CCN(C(=O)c3cccnc3)CC2)O1` (configuration not stated), the cytotoxicity at 10 µM came out at 3.59%.

For `CC[C@@H]1N(Cc2ccco2)CCC[C@]12CCC(=O)N2C`, the cytotoxicity at 10 µM was -0.00736%.

For the compound `Cc1ccc(CN2CCc3[nH]nc(C(=O)N(C)C)c3C2)o1`, the cytotoxicity at 10 µM came to 0.081%.

For the compound `Cc1ccc(CN2CC[C@H]3OCC[C@@H](C(=O)NCC4CC4)[C@@H]3C2)s1`, the cytotoxicity at 10 µM is -0.53%.

For the compound `Cc1cc(CN2CC[C@H]3OCC[C@@]3(C(=O)NC(C)C)C2)no1`, the cytotoxicity at 10 µM turned out to be 5.86%.
